Here are results for 74 sequences from the array DNA melting data of Ke et al. (doi:10.1101/2024.01.08.574731).

Data set [1] is described as follows: folding enthalpy; higher = less favourable; fluorescence melt of hairpins on a sequencing array, two-state fit. To be noted: sodium 0.088 M. The essentials:
(§1)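 Folding enthalpy and melting temperature were estimated with bootstrapped two-state fits and combined across four replicates by inverse-variance weighting, with fitted temperatures raised by 9.35 °C to match UV melts. The data were Cy3 fluorescence of library hairpins, with annealed Cy3 and quencher oligos, on a sequenced MiSeq flow cell in 50 mM Na-HEPES pH 8.0, 25 mM NaCl, imaged in 2.5 °C steps up to 60 °C and normalised to pre-quench Cy3 and control constructs.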

The nature of data set [2]: melting temperature; fluorescence melt of hairpins on a sequencing array, two-state fit, raised by 9.35 °C to match UV melts. To be noted: sodium 0.088 M. The essentials: as §1

As to GGCTACGAAAGTATCGCC ((((((....)))..))), the folding enthalpy in data set [1] is -22.5 kcal/mol. The Tm in data set [2] was found to be 40.6 °C.
The matching figures for GGTGCGGGAAACCGCGCC ((.((((....)))).)): -31.3 kcal/mol and 68.7 °C.
The matching figures for GATCTCCTCGAGATC ((((((...)))))): -38.6 kcal/mol and 54.5 °C.
The matching figures for GAAAACGAAAGTTCGTTC ((((((....)))..))): -10.8 kcal/mol and 25.1 °C.
Regarding GTTCTCGGAAACGGGAAC ((((.((....)).)))), in data set [1], the folding enthalpy is -41.3 kcal/mol. The Tm in data set [2] was 51 °C.
As for AGCGAGAAATCGCT (((((....))))), in data set [1], the folding enthalpy was -20.7 kcal/mol. For the same sequence, the Tm in data set [2] was determined as 53.7 °C.
The matching figures for GGCGACGAAAGTCCTGCC ((((((....)))..))): -20.4 kcal/mol and 46 °C.
The matching figures for GATTAACGAAAGTTGATC (((.(((....))).))): -35.2 kcal/mol and 44 °C.
The matching figures for GCAGCGGGAAACCGCCAC (..((((....))))..): -8.97 kcal/mol and 29.8 °C.
Take GTGAAGCCGAAAGGCCAC (((..(((....)))))): the folding enthalpy in data set [1] is -15.6 kcal/mol. For the same sequence, the Tm in data set [2] is 47.8 °C.
The matching figures for GCGTACGAAAGTATTCGC ((((((....)))..))): -25.5 kcal/mol and 40.7 °C.
The matching figures for GTAATCGCGAAAGCGTAC (((..(((....)))))): -6.16 kcal/mol and 26.7 °C.
On to GGTGAACGAAAGTTACC (((.(((....)))))), for which, in data set [1], the folding enthalpy was -23.4 kcal/mol. Besides, the Tm in data set [2] came to 40.6 °C.
Take GAGCGCGAAAGCGTTCTC ((((((....)))..))): the folding enthalpy in data set [1] was -18.1 kcal/mol. Moreover, the Tm in data set [2] worked out at 66.8 °C.
The matching figures for GCTACGCGAAAGCGTTGC ((.((((....)))).)): -27.2 kcal/mol and 65 °C.
The matching figures for GCGCTGCGAAAGCATAGC ((..(((....)))..)): -22.7 kcal/mol and 52.7 °C.
GATCGAGCAGTCGATC ((((((....)))))): the folding enthalpy in data set [1] was -39.7 kcal/mol. For the same sequence, the Tm in data set [2] amounted to 54.3 °C.
The matching figures for GACCTTGGAAACAAGATC ((.((((....)))).)): -21 kcal/mol and 30.6 °C.
For GATCAGGTCGCTGATC ((((((....)))))), in data set [1], the folding enthalpy is -43 kcal/mol. The Tm in data set [2] was 53.3 °C.
The matching figures for CGGACGGAAACGTTCCCG ((((((....)))..))): -15.8 kcal/mol and 37.2 °C.
The matching figures for GTGTCCGAAAGGACTCAC ((((((....)))..))): -10 kcal/mol and 39.4 °C.
For the sequence GCATACACGAAAGTGTGC (((..(((....)))))), the folding enthalpy in data set [1] is -16.1 kcal/mol. In addition, the Tm in data set [2] was 45.9 °C.
On to GTTCCCGAAAGGGTTAAC ((((((....)))..))), for which the folding enthalpy in data set [1] is -8.45 kcal/mol. For the same sequence, the Tm in data set [2] turned out to be 30.1 °C.
Regarding GATCGGGAGGCCGATC ((((((....)))))), in data set [1], the folding enthalpy is -46.1 kcal/mol. Moreover, in data set [2], the Tm stood at 56.2 °C.
The matching figures for GATCAGTGCGCTGATC ((((((....)))))): -44.1 kcal/mol and 56.6 °C.
Turning to GCACGAGCGAAAGCTTGC (((..(((....)))))), the folding enthalpy in data set [1] was -11.3 kcal/mol. Besides, in data set [2], the Tm came out at 41 °C.
The matching figures for GATCTTTCTAAGATC ((((((...)))))): -34.2 kcal/mol and 45.2 °C.
The matching figures for GATCAATCATTTGATC ((((((....)))))): -37.3 kcal/mol and 45.5 °C.
The matching figures for GATCTCTCGGGAGATC ((((((....)))))): -38.3 kcal/mol and 53.5 °C.
Regarding GCGTGTCACGC ((((...)))), the folding enthalpy in data set [1] was -31.1 kcal/mol. The Tm in data set [2] is 57.7 °C.
The matching figures for GGATGCCGAAAGGCCTCC (((.(((....))).))): -24.9 kcal/mol and 50.5 °C.
For GTTCCCGAAAGGGAAAAC ((((((....)))..))), the folding enthalpy in data set [1] was -10.8 kcal/mol. Besides, the Tm in data set [2] was 41 °C.
The matching figures for GATCACATCAGTGATC ((((((....)))))): -42.1 kcal/mol and 58.4 °C.
The matching figures for GGTGCAACGAAAGTTACC (((..(((....)))))): -13.1 kcal/mol and 27.7 °C.
GTCTCAGGAAACTAAGAC ((((.((....)).)))): the folding enthalpy in data set [1] was -11.5 kcal/mol. In addition, the Tm in data set [2] came out at 24.2 °C.
For GCGTTCTGACGC ((((....)))), in data set [1], the folding enthalpy is -25.1 kcal/mol. In data set [2], the Tm was found to be 55.3 °C.
The matching figures for GTGTAGCGAAAGCTCAC (((.(((....)))))): -23.2 kcal/mol and 51.8 °C.
The matching figures for GACGTGCGAAAGCAGTC (((.(((....)))))): -21.6 kcal/mol and 54.9 °C.
Take GTGATAGGAAACTATCGC (.(((((....))))).): the folding enthalpy in data set [1] was -38.2 kcal/mol. The Tm in data set [2] was 46.3 °C.
The matching figures for GGGTACGGAAACGTACTC (.(((((....))))).): -16.1 kcal/mol and 51.2 °C.
The matching figures for GAGATCCCGAAAGGGCTC (((..(((....)))))): -12 kcal/mol and 34.9 °C.
The matching figures for GAGCGGGGAAACTCGCTC (((((.(....).))))): -38.3 kcal/mol and 60.4 °C.
On to GATCCCGTAGGGGATC ((((((....)))))), for which the folding enthalpy in data set [1] is -23.4 kcal/mol. In data set [2], the Tm was found to be 62.9 °C.
The matching figures for GAGGCTGGAAACGGTCTC (((.(.(....).).))): -28.5 kcal/mol and 39.6 °C.
The matching figures for GATCACACTAGTGATC ((((((....)))))): -43.4 kcal/mol and 58.8 °C.
The matching figures for GCGTCTTGACGC ((((....)))): -34.4 kcal/mol and 69.1 °C.
Consider GCTCAGCGAAAGCGTAGC (((..((....))..))), for which the folding enthalpy in data set [1] is -18.1 kcal/mol. Besides, the Tm in data set [2] turned out to be 49.7 °C.
The matching figures for GGTGCCGAAAGGCGCACC ((((((....)))..))): -11 kcal/mol and 53.2 °C.
The matching figures for GGGGTCGAAAGACCACCC ((((((....)))..))): -12.7 kcal/mol and 54.7 °C.
The matching figures for GCAGTTGCGAAAGCATGC (((..(((....)))))): -16.8 kcal/mol and 42 °C.
Take GATCTGTGGCAGATC ((((((...)))))): in data set [1], the folding enthalpy is -30.3 kcal/mol. Moreover, the Tm in data set [2] was determined as 49.1 °C.
The matching figures for GATCCTCTACAGGATC ((((((....)))))): -31.1 kcal/mol and 51.8 °C.
The matching figures for GTACGGGGAAACCCGTGC (.(((((....))))).): -26.9 kcal/mol and 55.6 °C.
Turning to GAATAGCGAAAGCTCTTC (((.(((....))).))), the folding enthalpy in data set [1] was -19.4 kcal/mol. For the same sequence, the Tm in data set [2] came out at 38.7 °C.
The matching figures for GCGCCTGGAAACAGGCAC (.(((((....))))).): -11.9 kcal/mol and 47.9 °C.
The matching figures for GATCGTCCCAACGATC ((((((....)))))): -40.2 kcal/mol and 55.6 °C.
The matching figures for TACCAGAAATGGTA (((((....))))): -13.3 kcal/mol and 37.5 °C.
In the case of GATCAAGCTTTTGATC ((((((....)))))), in data set [1], the folding enthalpy was -34.8 kcal/mol. In data set [2], the Tm stood at 44.5 °C.
The matching figures for GTCTTTCGAAAGAAGAC (((.(((....)))))): -25.1 kcal/mol and 38.5 °C.
The matching figures for GTATGCCGAAAGGCCTAC (((.(((....))).))): -12.1 kcal/mol and 45.5 °C.
Consider GTGACCGAAAGGTAGCAC ((((((....)))..))), for which the folding enthalpy in data set [1] was -16.9 kcal/mol. Besides, in data set [2], the Tm came out at 36.1 °C.
The matching figures for GTACCACCGAAAGGTTAC (((..(((....)))))): -11.5 kcal/mol and 21.6 °C.
The matching figures for GAAACGCGAAAGCGATTC (((.(((....))).))): -28.3 kcal/mol and 50.8 °C.
The matching figures for GCGTGACGAAAGTCCCGC (((.(((....))).))): -21.9 kcal/mol and 59.8 °C.
For GTCTTGCGAAAGCAGGAC (((.(((....))).))), the folding enthalpy in data set [1] is -27.4 kcal/mol. In addition, the Tm in data set [2] worked out at 58 °C.
Consider GACGAACGAAAGTTGGTC (((.(((....))).))), for which, in data set [1], the folding enthalpy was -36.7 kcal/mol. In addition, in data set [2], the Tm was 48.8 °C.
The matching figures for GATCACCAAGGTGATC ((((((....)))))): -43.3 kcal/mol and 60 °C.
The matching figures for GGAGGACGAAAGTCATCC (((.(((....))).))): -33.3 kcal/mol and 61.4 °C.
The matching figures for GTACACGAAAGTGCGTAC ((((((....)))..))): -10.7 kcal/mol and 30.8 °C.
In the case of GATCACCGCTGTGATC ((((((....)))))), the folding enthalpy in data set [1] was -36.3 kcal/mol. For the same sequence, the Tm in data set [2] came out at 57 °C.
Regarding GGCTATGGAAACGTAGTC (.(((.(....).))).), the folding enthalpy in data set [1] is -18.6 kcal/mol. Besides, the Tm in data set [2] came to 32.3 °C.
The matching figures for GATGTAGCGAAAGCTATC (((..(((....)))))): -12 kcal/mol and 31.4 °C.
The matching figures for GTAAGTGGAAACGCTTAC (((((.(....).))))): -27.6 kcal/mol and 45.4 °C.
The matching figures for GTCCGGGGAAACCTGGGC (.((.((....)).)).): -29.8 kcal/mol and 48.3 °C.
